We go through one compound from ChEMBL document CHEMBL2331169, “Search for α3β₂/₃γ2 subtype selective ligands that are stable on human liver microsomes” (Bioorg Med Chem, 2013).

In data set [1] the target is T1, GABA A receptor alpha-5/beta-3/gamma-2 (Rattus norvegicus) (UniProt P18508+P19969+P63079). Briefly: Agonist activity at rat GABAA alpha5beta3gamma2 receptor expressed in Xenopus oocytes assessed as stimulation of GABA-induced chloride current at 1 uM incubated 30 secs prior to GABA induction measured after 15 mins by two-electrode voltage clamp assay relative to control. The data set is classed as cell-based. As to conditions: Oocyte. A digest of the protocol:
(§1)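 Rat GABAA β3 and γ2 cDNAs plus α1, α2, α3 or α5 cDNA injected into Xenopus oocytes; follicle layers removed 36 h later. Two-electrode recording with […]-filled electrodes; oocytes perfused with Ringer (90 mM NaCl, 5 mM HEPES pH 7.4, 1 mM MgCl2, KCl, CaCl2) switched to GABA at EC3 with drug (0.1% DMSO final). Mean ± SEM, 3–4 oocytes, ≥2 batches.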
In general terms: In two-electrode clamp one electrode senses voltage and the other passes current.

Data set [2] is described as follows: Metabolic stability in human liver microsomes assessed as compound remaining at 10 uM measured at 30 mins by LC-MS/MS analysis relative to control. The conditions noted are these: read-out: Stability. The data set is classed as ADME, Microsome. A digest of the protocol: (§2)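 Pooled human liver microsomes (150 donors, 0.5 mg protein/ml) with 2.5 mM NADPH and 3.3 mM MgCl2 in 100 mM phosphate pH 7.4, 0.1% DMSO final, 37 °C, reaction started with microsomes. Aliquots quenched in cold acetonitrile with internal standard; LC-MS/MS in positive-ion ESI MRM mode. Percent remaining is analyte/internal-standard peak-area ratio versus 0 min ×100; duplicates.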
In general terms: Microsomes from liver hold many membrane-bound enzymes, among them those of drug oxidation.

Data set [3] in a line: Metabolic stability in heat inactivated human liver microsomes assessed as compound remaining at 1 uM measured at 60 mins by LC-MS/MS analysis relative to control. The data set is classed as ADME, Microsome. As to conditions: heat-inactivated liver microsomes, read-out: Stability. A digest of the protocol: (§3)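 Control incubation with heat-inactivated human liver microsomes (0.5 mg protein/ml) in 100 mM phosphate pH 7.4, 37 °C, sampled at 0 and 60 min. Samples quenched in acetonitrile with internal standard and analysed by LC-MS/MS. Percent remaining is the peak-area ratio relative to 0 min ×100; duplicates.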

For data set [4], the target named is Gamma-aminobutyric acid receptor subunit alpha-3 (Rattus norvegicus) (UniProt P20236). Briefly: Agonist activity at rat GABAA alpha3beta3gamma2 receptor expressed in Xenopus oocytes assessed as stimulation of GABA-induced chloride current at 1 uM incubated 30 secs prior to GABA induction measured after 15 mins by two-electrode voltage clamp assay relative to control. The data set is classed as cell-based. The conditions noted are these: Oocyte. A digest of the protocol:
as §1

The nature of data set [5]: Metabolic stability in human liver microsomes assessed as compound remaining at 1 uM measured at 15 mins by LC-MS/MS analysis relative to control. The data set is classed as ADME, Microsome. The conditions noted are these: read-out: Stability. A digest of the protocol:
as §2

The nature of data set [6]: Metabolic stability in human liver microsomes assessed as compound remaining at 10 uM measured at 15 mins by LC-MS/MS analysis relative to control. The data set is classed as ADME, Microsome. As to conditions: read-out: Stability. A digest of the protocol:
as §2

The test system of data set [7] is Liver microsomes. Briefly: Metabolic stability in human liver microsomes assessed as compound remaining at 1 uM measured at 60 mins by LC-MS/MS analysis relative to control. The data set is classed as ADME, Microsome. The conditions noted are these: microsomes, 1 h, 1 µM. Put shortly: as §2
Data set [8] addresses T2, GABA-A receptor; alpha-1/beta-2/gamma-2 (Rattus norvegicus) (UniProt P18508+P62813+P63138). The data set is described as follows: Agonist activity at rat GABAA alpha1beta3gamma2 receptor expressed in Xenopus oocytes assessed as stimulation of GABA-induced chloride current at 1 uM incubated 30 secs prior to GABA induction measured after 15 mins by two-electrode voltage clamp assay relative to control. The data set is classed as cell-based. As to conditions: Oocyte. Put shortly: as §1

Data set [9] addresses T3, GABA A receptor alpha-2/beta-2/gamma-2 (Rattus norvegicus) (UniProt P18508+P23576+P63138). Briefly: Agonist activity at rat GABAA alpha2beta3gamma2 receptor expressed in Xenopus oocytes assessed as stimulation of GABA-induced chloride current at 1 uM incubated 30 secs prior to GABA induction measured after 15 mins by two-electrode voltage clamp assay relative to control. The conditions noted are these: Oocyte. The data set is classed as cell-based. Put shortly:
as §1

Data set [10] relates to Liver microsomes. Briefly: Metabolic stability in human liver microsomes assessed as compound remaining at 1 uM measured at 30 mins by LC-MS/MS analysis relative to control. The data set is classed as ADME, Microsome. As to conditions: microsomes, 0.5 h, 1 µM. A digest of the protocol:
as §2

The target in data set [11] is T2, GABA-A receptor; alpha-1/beta-2/gamma-2 (Rattus norvegicus). The data set is described as follows: Agonist activity at rat GABAA alpha1beta3gamma2 receptor expressed in Xenopus oocytes assessed as stimulation of GABA-induced chloride current at 100 nM incubated 30 secs prior to GABA induction measured after 15 mins by two-electrode voltage clamp assay relative to control. As to conditions: Oocyte. The data set is classed as cell-based. Put shortly:
as §1

The nature of data set [12]: Metabolic stability in human liver microsomes assessed as compound remaining at 10 uM measured at 60 mins by LC-MS/MS analysis relative to control. The data set is classed as ADME, Microsome. The conditions noted are these: read-out: Stability. Put shortly: as §2
Data set [13] can be described thus: Metabolic stability in heat inactivated human liver microsomes assessed as compound remaining at 10 uM measured at 60 mins by LC-MS/MS analysis relative to control. The data set is classed as ADME, Microsome. As to conditions: read-out: Stability. A digest of the protocol: as §3
Data set [14] concerns the target Gamma-aminobutyric acid receptor subunit alpha-3 (Rattus norvegicus) (UniProt P20236). The data set is described as follows: Agonist activity at rat GABAA alpha3beta3gamma2 receptor expressed in Xenopus oocytes assessed as stimulation of GABA-induced chloride current at 100 nM incubated 30 secs prior to GABA induction measured after 15 mins by two-electrode voltage clamp assay relative to control. The data set is classed as cell-based. As to conditions: Oocyte. A digest of the protocol:
as §1

The target of data set [15] is T3, GABA A receptor alpha-2/beta-2/gamma-2 (Rattus norvegicus). Briefly: Agonist activity at rat GABAA alpha2beta3gamma2 receptor expressed in Xenopus oocytes assessed as stimulation of GABA-induced chloride current at 100 nM incubated 30 secs prior to GABA induction measured after 15 mins by two-electrode voltage clamp assay relative to control. The data set is classed as cell-based. As to conditions: Oocyte. Put shortly:
as §1

In data set [16] the target is T1, GABA A receptor alpha-5/beta-3/gamma-2 (Rattus norvegicus). Briefly: Agonist activity at rat GABAA alpha5beta3gamma2 receptor expressed in Xenopus oocytes assessed as stimulation of GABA-induced chloride current at 100 nM incubated 30 secs prior to GABA induction measured after 15 mins by two-electrode voltage clamp assay relative to control. The data set is classed as cell-based. As to conditions: Oocyte. A digest of the protocol: as §1

Molecules are shown by their SMILES.

Chain of Gamma-aminobutyric acid receptor subunit alpha-3 (Rattus norvegicus) (P20236 whole entry): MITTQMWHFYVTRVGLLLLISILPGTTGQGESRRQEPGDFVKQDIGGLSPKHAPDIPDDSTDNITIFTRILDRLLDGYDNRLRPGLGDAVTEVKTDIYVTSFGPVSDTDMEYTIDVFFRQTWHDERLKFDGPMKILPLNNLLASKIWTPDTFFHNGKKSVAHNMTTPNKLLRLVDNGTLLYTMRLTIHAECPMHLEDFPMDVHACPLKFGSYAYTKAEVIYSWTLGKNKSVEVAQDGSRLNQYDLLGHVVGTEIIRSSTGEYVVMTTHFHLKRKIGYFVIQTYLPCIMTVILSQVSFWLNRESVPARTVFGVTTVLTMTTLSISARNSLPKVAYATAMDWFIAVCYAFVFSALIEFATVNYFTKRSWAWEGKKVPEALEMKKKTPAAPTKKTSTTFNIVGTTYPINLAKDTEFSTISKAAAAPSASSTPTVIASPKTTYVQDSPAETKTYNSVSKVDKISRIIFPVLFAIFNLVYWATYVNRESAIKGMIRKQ

In the case of `C#Cc1ccc2c(c1)C(c1ccccn1)=NCc1c(C(=O)NC)ncn1-2`, the Activity in data set [1] was determined as 182%; in data set [4], 376%; in data set [8], 171%; in data set [9] it was 226%; in data set [11] it was 117%; in data set [14], 163%. In addition, the Activity in data set [15] was determined as 140%; in data set [16], 122%. In addition, the remaining at 0.5 h, 10 µM in data set [2] is 106%. Moreover, in data set [3], the remaining at 1 h, 1 µM was 110%. In data set [5], the remaining at 0.25 h, 1 µM was found to be 109%. The remaining at 0.25 h, 10 µM in data set [6] is 104%. The Stability was found to be 136.4% in [7] and 126% in data set [10]. For the same compound, the remaining at 1 h, 10 µM in data set [12] and in data set [13] was 110% in each case.
